Assay results from different studies.
Protocols differ between the studies behind these lines.
Target: Cyclin-dependent kinase 16 (CDK16, Homo sapiens, UniProt Q00536)

| SMILES | observed | method | concentration | remaining binding [%] |
| --- | --- | --- | --- | --- |
| C[C@@H](c1ccc(-n2cnc3c(N)ncnc32)cc1)N1CCc2nn(C)c(Cc3ccccc3)c2C1=O | binding | competition with immobilised ligand | 0.1 µM | 67 |
| FC(F)(F)Oc1cccc(-c2cnc3ccc(-c4ccncc4)nn23)c1 | cell-free assay | competition with immobilised ligand | 5 µM | 53 |
| CN(CCCC(F)(F)F)c1nccc(-c2cnn3ncccc23)n1 | binding | – | 1 µM | 100 |
| Cc1c(NC(=O)c2cc(C(N)=O)nc3cc(F)ccc23)c(C(F)(F)F)nn1Cc1ccc(C(C)(C)C)cc1 | cell-free assay | competition with immobilised ligand | 1 µM | 100 |
| O=C(c1ccc(Nc2ncc(Cl)c(-c3cc4ccccc4s3)n2)cc1)N1CCC(N2CCCC2)CC1 | binding | competition with immobilised ligand | 1 µM | 0.7 |
| CN(c1ccnc(CNc2nc(Nc3ccc4c(c3)CC(=O)N4)ncc2C(F)(F)F)n1)S(C)(=O)=O | cell-free assay | competition with immobilised ligand | 1 µM | 82 |
| O=C(Nc1c[nH]nc1C(=O)NC1CCNCC1)c1cc(F)cc(F)c1 | binding | competition with immobilised ligand | 1 µM | 12 |
| CN(c1nccc(-c2cnn3ncccc23)n1)C1CC1 | binding | – | 1 µM | 100 |
| Cc1noc([C@H]2C[C@@H](c3ccc(C(F)(F)F)cc3)CN(C(=O)N3CCS(=O)(=O)C3)C2)n1 | cell-free assay | competition with immobilised ligand | 1 µM | 100 |
| COc1ccnn2ncc(-c3ccnc(N(C)C)n3)c12 | binding | – | 1 µM | 100 |
| O=C(NCCCN1CCOCC1)c1ccc(Nc2nccc(-c3cc4ccccc4s3)n2)cc1 | binding | competition with immobilised ligand | 1 µM | 75 |
| C[C@@H]1CN(c2ccc3ncc(-c4ccc5[nH]nc(C6CC6)c5c4)n3n2)C[C@H](C)O1 | binding | competition with immobilised ligand | 50 nM | 98 |
| c1cnn2ncc(-c3ccnc(N4CCC45COC5)n3)c2c1 | binding | – | 1 µM | 97 |
| O=C(O)[C@@H]1[C@@H](Cn2nnc3ccccc3c2=O)CC[C@H]1C(=O)c1ccc(OCCC2CCOCC2)cc1 | cell-free assay | competition with immobilised ligand | 1 µM | 100 |
| Nc1ncc2c(n1)-c1c([nH]c3ccc(C#CC4CC4)cc13)CCCC2 | binding | competition with immobilised ligand | 1 µM | 100 |
| CN(C)c1ncc(F)c(-c2cnn3ncccc23)n1 | binding | – | 1 µM | 96 |
| O=C(c1ccc(Nc2ncc(Cl)c(-c3ccc(Cl)s3)n2)cc1)N1CCC(N2CCCC2)CC1 | binding | competition with immobilised ligand | 1 µM | 0.2 |
| CC(C)CC(=O)N1CCc2nc(-c3ccc(Br)cc3)nc(N(C)Cc3ccccc3)c2C1 | cell-free assay | competition with immobilised ligand | 0.1 µM | 100 |
| COc1cnc(Nc2cccc(S(N)(=O)=O)c2)nc1N1CCN(c2ccccc2)CC1 | binding | competition with immobilised ligand | 1 µM | 79 |
| O=C(NC[C@@H]1[C@H]2CN(C(=O)OCc3cc(C(F)(F)F)cc(C(F)(F)F)c3)C[C@@H]12)c1ccc2[nH]nnc2c1 | cell-free assay | competition with immobilised ligand | 1 µM | 100 |
| COc1cnc(Nc2cccc(S(N)(=O)=O)c2)nc1N1CCN(c2ccccc2)C(=O)C1 | binding | competition with immobilised ligand | 1 µM | 92 |
| O=C(Nc1ccc(Oc2ccc(F)cc2)cc1)N1CCc2ncccc2[C@H]1c1ccc(F)cc1 | cell-free assay | competition with immobilised ligand | 1 µM | 65 |
| N[C@@H]1CCN(c2nccc(-c3cnn4ncccc34)n2)C1 | binding | – | 1 µM | 95 |
| COc1cc(-c2cn(C3CCc4c(F)cccc4N(CC(F)(F)F)C3=O)nn2)ccc1-n1cnc(C)c1 (stereo not shown) | cell-free assay | competition with immobilised ligand | 1 µM | 82 |
| c1cncc(-c2cccc(Nc3nccc(NC4CCCCC4)n3)c2)c1 | binding | competition with immobilised ligand | 10 µM | 95 |
